Experimental data taken from PubChem BioAssay.
Activity calls are given as the source filed them.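 Rule for the calls, unless noted: active = GFP response above 150% of the DMSO level; inconclusive = fewer than 70 events counted for a yeast strain; inactive = the rest.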

How the values were obtained:
[1] = RPL19A-GFP modulators, yeast TOR pathway, confirmation, cell-based, S. cerevisiae, flow cytometry, cherry picks, mother/daughter gates (AID 2270;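 active = GFP response below 50% of the DMSO control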); conditions: S. cerevisiae RPL19A-GFP strain, 3 h, at 10 µM, stronger effect = lower value, 100 = same GFP as DMSO wells
[2] = LAP4-GFP expression modulators in yeast, confirmation, cell-based, cherry picks, flow cytometry, mother/daughter gates (AID 2271;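 active = GFP response above 150% of the DMSO control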;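 note: ratio of sample to DMSO plate mean so 100% equals DMSO level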); conditions: S. cerevisiae LAP4-GFP strain, 3 h, at 10 µM, stronger effect = higher value, 100 means same as DMSO control
In short: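 System: GFP-fusion yeast strain | Input: Yeast cells seeded at OD600 of 0.2 | Technique: HT flow cytometry, GFP fluorescence channel | Read-out: % GFP response vs DMSO | Dosing: Single test-compound dose, 10 µM final | Controls: Positive rapamycin (400 ng/mL), negative DMSO | Times: 3 h treatment at 30 °C with rotation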

[3] = modulators of MEP2-GFP levels in yeast, confirmation, S. cerevisiae, flow cytometry GFP, cherry picks (AID 2272;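 active = GFP response above 150% of the DMSO control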;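 note: ratio of well signal to plate DMSO mean so 100% equals DMSO level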); conditions: S. cerevisiae MEP2-GFP strain, 3 h, at 10 µM, stronger effect = higher value
[4] = AGP1-GFP expression modulators, hit retest, confirmation, cell-based, flow cytometry, S. cerevisiae, cherry picks (AID 2273);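 note: median GFP channel fluorescence over the whole cell population gate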; conditions: S. cerevisiae AGP1-GFP strain, 3 h, at 10 µM
[5] = modulators of CIT2-GFP expression in yeast, confirmation, S. cerevisiae, GFP fusion, cherry picks, mother/daughter gates (AID 2274); conditions: S. cerevisiae CIT2-GFP strain, flow cytometry, 3 h, at 10 µM, stronger effect = higher value
[6] = measured here: daughter cell gate
[7] = measured here: mother cell gate
[8] = measured here: daughter cell gate response
[9] = measured here: mother cell gate response

SMILES | GFP response vs DMSO [1] | GFP response vs DMSO [1, 6] [%] | GFP response vs DMSO [1, 7] [%] | GFP response relative to DMSO [2] | GFP response relative to DMSO [2, 8] [%] | GFP response relative to DMSO [2, 9] [%] | GFP response vs DMSO [3] | GFP response, % of DMSO [4] | GFP response, % of DMSO [5] | GFP response, % of DMSO [5, 6] [%] | GFP response, % of DMSO [5, 7] [%]
O=C(N/N=C\c1ccc(F)cc1)c1cc(OCC(F)(F)F)ccc1OCC(F)(F)F | 99.1% (inactive) | 99.3 | 99.2 | 100% (inactive) | 95 | 99.5 | 102% (inactive) | 105% (inactive) | 105% (inactive) | 106 | 103
Cc1ccc(C(=O)c2nocc2C(=O)c2cccs2)cc1 | 98.7% (inactive) | 93.6 | 99.8 | 123% (inactive) | 111 | 128 | 95.4% (inactive) | 89.9% (inactive) | 80.6% (inactive) | 79.7 | 80.5
CCn1c(=O)c(C(=O)NC(C)C)c(O)c2ccccc21 | 101% (inactive) | 98.7 | 101 | 101% (inactive) | 100 | 101 | 100% (inactive) | 97.8% (inactive) | 103% (inactive) | 99.7 | 103
COC(=O)c1cc(N2C(=O)C3C(C2=O)C2(C)C=CC3(C)O2)ccc1Cl (configuration not stated) | 101% (inactive) | 101 | 92.5 | 193% (active) | 173 | 177 | 110% (inactive) | 106% (inactive) | 101% (inactive) | 109 | 88.6
Cn1ncc2c(O/N=C(\N)c3ccc(C(C)(C)C)cc3)ncnc21 | 92.7% (inactive) | 92 | 87.9 | 143% (inactive) | 96.6 | 162 | 121% (inactive) | 106% (inactive) | 182% (active) | 114 | 155
CCOC(=O)CS(=O)(=O)c1nc(-c2ccc(F)cc2)cc(C(F)(F)F)n1 | 109% (inactive) | 113 | 102 | 170% (active) | 170 | 165 | 113% (inactive) | 108% (inactive) | 116% (inactive) | 123 | 106
COc1ccc(C(=O)/C=C2/C(=O)Nc3ccccc32)c(OC)c1 | 99.5% (inactive) | 96.7 | 95.2 | 136% (inactive) | 123 | 139 | 97.8% (inactive) | 99.2% (inactive) | 82.2% (inactive) | 83.4 | 77.3
O=C(O)c1ccc2ccc3ccccc3c2c1 | 96.6% (inactive) | 94.2 | 95 | 99.5% (inactive) | 97.5 | 98.4 | 96.8% (inactive) | 105% (inactive) | 122% (inactive) | 121 | 121
COc1ccc(N2CCN(C(=O)c3ccc(C)cc3Cl)CC2)cc1 | 101% (inactive) | 98.1 | 102 | 97.4% (inactive) | 98.7 | 99.3 | 104% (inactive) | 95.9% (inactive) | 92.6% (inactive) | 93.2 | 92.3
CCC(=O)Nc1cccc(C(=O)/C=C/c2cc(Br)ccc2OC)c1 | 98.8% (inactive) | 99.2 | 97.7 | 103% (inactive) | 98.7 | 110 | 104% (inactive) | 97.2% (inactive) | 93.9% (inactive) | 94.8 | 91.2
CCOC(=O)c1cc2c(=O)n3ccccc3nc2n(CCOC)c1=NC(=O)C(C)(C)C | 99.4% (inactive) | 99.1 | 97.3 | 94.4% (inactive) | 92.6 | 94.1 | 99% (inactive) | 103% (inactive) | 94.4% (inactive) | 93.8 | 93.2
C/C(=N\NC(=O)c1cccc(Br)c1)c1ccccn1 | 108% (inactive) | 97.6 | 102 | 163% (active) | 149 | 166 | 122% (inactive) | 97.3% (inactive) | 108% (inactive) | 101 | 101
O=[N+]([O-])c1ccc(Sc2ccccc2Cl)nc1 | 103% (inactive) | 104 | 103 | 91.9% (inactive) | 93.6 | 89.7 | 112% (inactive) | 106% (inactive) | 105% (inactive) | 106 | 103
CCC(CC)C(=O)Nc1cccc(/C(C)=N/NC(=O)c2ccccc2Cl)c1 | 98.6% (inactive) | 97 | 99.1 | 99.8% (inactive) | 103 | 99.3 | 102% (inactive) | 100% (inactive) | 100% (inactive) | 99.7 | 102
Cc1cc(N2CCN(C(=O)c3ccco3)CC2)n2ncc(-c3ccccc3)c2n1 | 108% (inactive) | 90.8 | 101 | 108% (inactive) | 96 | 105 | 116% (inactive) | 106% (inactive) | 118% (inactive) | 95.8 | 107
Cc1ccc(C2=NN(S(C)(=O)=O)C(c3ccc4nccnc4c3)C2)cc1 (configuration not stated) | 98.6% (inactive) | 99.4 | 97.6 | 101% (inactive) | 101 | 99.3 | 100% (inactive) | 96.8% (inactive) | 101% (inactive) | 103 | 99.7
O=C(NC(=S)NNC(=O)c1ccc(Cl)cc1Cl)c1cccnc1 | 102% (inactive) | 103 | 102 | 97.3% (inactive) | 96.6 | 98.2 | 101% (inactive) | 104% (inactive) | 98.4% (inactive) | 100 | 96.7
O=C(NCc1ccncc1)C12CC3CC(CC(Cl)(C3)C1)C2 | 96.2% (inactive) | 98.1 | 96.8 | 97% (inactive) | 95.9 | 96.2 | 99% (inactive) | 99.8% (inactive) | 105% (inactive) | 105 | 103
COc1cccc(C(=O)Nc2ccc(C)cc2)c1 | 100% (inactive) | 99.9 | 100 | 101% (inactive) | 99.2 | 101 | 102% (inactive) | 91.2% (inactive) | 107% (inactive) | 106 | 106
CCc1sc(C(=O)N2CCc3ccccc32)cc1C | 94.9% (inactive) | 93.3 | 94.6 | 114% (inactive) | 111 | 114 | 99.3% (inactive) | 96.8% (inactive) | 87.5% (inactive) | 85.2 | 88.2
CCCc1[nH]nc2c1C(c1cc(OC)ccc1F)C(C#N)=C(N)O2 (configuration not stated) | 98% (inactive) | 99.3 | 97.7 | 101% (inactive) | 101 | 100 | 96.8% (inactive) | 101% (inactive) | 105% (inactive) | 103 | 104
Clc1cccc(Cn2ncc3ccccc32)c1 | 95% (inactive) | 95.1 | 94.9 | 103% (inactive) | 102 | 103 | 92% (inactive) | 94.1% (inactive) | 95.5% (inactive) | 95.4 | 95
O=C(COC(=O)c1cccs1)Nc1nc(-c2ccccc2)cs1 | 97% (inactive) | 95.6 | 98.4 | 99.2% (inactive) | 99.2 | 99.3 | 96.2% (inactive) | 99.1% (inactive) | 99.7% (inactive) | 99.1 | 96.1
O=C(CS(=O)c1ccccc1[N+](=O)[O-])Oc1ccc(Br)cc1 (configuration not stated) | 101% (inactive) | 105 | 96.5 | 168% (active) | 167 | 164 | 101% (inactive) | 107% (inactive) | 98.6% (inactive) | 105 | 91.5
CC(C)c1nnc(NC(=O)c2nc(S(=O)(=O)Cc3ccccc3)ncc2Cl)s1 | 98.5% (inactive) | 101 | 95.4 | 102% (inactive) | 101 | 100 | 106% (inactive) | 102% (inactive) | 100% (inactive) | 99.3 | 99.3
COc1ccc(C(c2c(C)[nH]n(C(N)=S)c2=O)C(C#N)C#N)cc1 (configuration not stated) | 105% (inactive) | 96.2 | 98.8 | 317% (active) | 246 | 299 | 104% (inactive) | 101% (inactive) | 89.2% (inactive) | 92.7 | 79.3
O=C(NCCO)c1c(O)c2cccc3c2n(c1=O)CC3 | 99.3% (inactive) | 99.2 | 99.4 | 92.6% (inactive) | 94.1 | 94.2 | 97.8% (inactive) | 101% (inactive) | 97.8% (inactive) | 96.5 | 96.6
